Assay [1] has as its system Escherichia coli. The experiment in a line: Induction of photoactive porphyrins in Escherichia coli K-12 assessed as porphyrin 5-CP level exposed to irradiation at 120 J.cm2 light by HPLC. Format: functional, organism-based. The method in brief:
(§1)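 Cells were loaded 4 h at 37°C in the dark with substrate in PBS (pH 6.5), in parallel with the PDI samples. 10 ml of suspension was pelleted and taken up in ethanol/DMSO/acetic acid (80:20:1). Cells were broken by five 5-s sonication pulses at 0°C and centrifuged. The supernatant was run on HPLC with a gradient (acetate buffer/acetonitrile to methanol/acetonitrile) and fluorescence detection (ex 407, em 620 nm). Total porphyrins are given as pmol·10⁻⁶ CFU.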

The subject of assay [2] is Pseudomonas aeruginosa. The experiment in a line: Induction of photoactive porphyrins in Pseudomonas aeruginosa assessed as porphyrin level per 10^-6 CFU microbial load incubated at 10 mM followed by irradiation at 120 J.cm2 light relative to untreated control.
Assay [3] deals with Pseudomonas aeruginosa. The experiment in a line: Antibacterial activity against Pseudomonas aeruginosa assessed as microbial survival fraction incubated at 10 mM followed by irradiation at 120 J.cm2 light relative to untreated control. It counts as functional. The method in brief: (§2)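 Log-phase cells (OD600 ~0.30) washed twice in PBS (0.1 N, pH 6.5), pelleted, resuspended in freshly made substrate in the same PBS and kept 4 h at 37°C in the dark with shaking. About 5 × 10⁷ bacteria in 2.5 ml were then exposed to white halogen light for 40 min (120 J·cm⁻²). CFU were counted by plating dilutions on Columbia agar. Survival = CFU/ml after PDI ÷ CFU/ml of initial sample; mean of n = 4 ± SD.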

In assay [4] the test system is Staphylococcus aureus. Briefly: Induction of photoactive porphyrins in methicillin resistant Staphylococcus aureus assessed as porphyrin level per 10^-6 CFU microbial load incubated at 10 mM followed by irradiation at 120 J.cm2 light relative to untreated control. Format: functional. The gist of the method:
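MRSA was washed in PBS pH 6.5 and held with substrate in PBS for 4 h in the dark at 37°C with shaking; a separate fraction was taken for porphyrin analysis. Pellets were extracted in ethanol/DMSO/acetic acid (80:20:1), sonicated 5 × 5 s at 0°C and centrifuged. Supernatant went to gradient HPLC with fluorescence detection (excitation 407, emission 620 nm). Total porphyrins are expressed as pmol·10⁻⁶ CFU.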

Assay [5] relates to Escherichia coli. The experiment in a line: Antibacterial activity against Escherichia coli K-12 assessed as reduction in microbial viability incubated at 30 mM for 4 hrs under dark condition. It counts as functional, organism-based. The gist of the method: (§3)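 Dark toxicity. Washed log-phase cells (OD600 ~0.30, PBS 0.1 N pH 6.5) were held 4 h at 37°C in the dark with shaking in substrate dissolved in the same PBS and were not illuminated. CFU were counted on Columbia agar. Survival = CFU/ml of nonilluminated sample ÷ CFU/ml of initial sample; mean of n = 4 ± SD.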

In assay [6] the test system is Escherichia coli. The experiment in a line: Induction of photoactive porphyrins in Escherichia coli K-12 assessed as porphyrin level per 10^-6 CFU microbial load incubated at 10 mM followed by irradiation at 120 J.cm2 light relative to untreated control. It counts as functional. The gist of the method:
as §1

The subject of assay [7] is Escherichia coli. Briefly: Antibacterial activity against Escherichia coli Ti05 assessed as microbial survival fraction incubated at 10 mM followed by irradiation at 120 J.cm2 light relative to untreated control. It counts as functional. The gist of the method: as §2
For assay [8], the system named is Escherichia coli. Briefly: Induction of photoactive porphyrins in Escherichia coli Ti05 assessed as porphyrin level per 10^-6 CFU microbial load incubated at 10 mM followed by irradiation at 120 J.cm2 light relative to untreated control. It counts as functional. The gist of the method: as §1
The subject of assay [9] is Escherichia coli. Briefly: Induction of photoactive porphyrins in Escherichia coli K-12 assessed as uroporphyrin level exposed to irradiation at 120 J.cm2 light by HPLC. Format: functional, organism-based. The method in brief: as §1
Assay [10] relates to Escherichia coli. Briefly: Antibacterial activity against Escherichia coli K-12 assessed as microbial survival fraction incubated at 10 mM followed by irradiation at 120 J.cm2 light relative to untreated control. Format: functional. The gist of the method:
as §2

In assay [11] the test system is Escherichia coli. Briefly: Induction of photoactive porphyrins in Escherichia coli K-12 assessed as porphyrin 7-CP level exposed to irradiation at 120 J.cm2 light by HPLC. Format: functional, organism-based. The method in brief:
as §1

For assay [12], the system named is Escherichia coli. Briefly: Induction of photoactive porphyrins in Escherichia coli K-12 assessed as porphyrin 6-CP level exposed to irradiation at 120 J.cm2 light by HPLC. Format: functional, organism-based. The method in brief:
as §1

Assay [13] relates to Escherichia coli. Briefly: Antibacterial activity against Escherichia coli K-12 assessed as reduction in microbial viability incubated at 10 mM followed by irradiation at 120 J.cm2 light. Format: functional, organism-based. The method in brief:
as §2

Assay [14] concerns Staphylococcus aureus. Briefly: Antibacterial activity against methicillin resistant Staphylococcus aureus assessed as microbial survival fraction incubated at 10 mM followed by irradiation at 120 J.cm2 light relative to untreated control. Format: functional. The method in brief: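 MRSA grown 48 h on Columbia sheep-blood agar, then overnight in tryptone soy broth at 37°C, brought to OD600 ~0.30 and washed twice in PBS pH 6.5. Cells were held with substrate in PBS for 4 h in the dark at 37°C with shaking. About 5 × 10⁷ bacteria were exposed to halogen white light for 40 min (120 J·cm⁻²). CFU were counted on Columbia agar; survival = N_PDI/N₀; mean of n = 4 ± SD.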

Assay [15] concerns Escherichia coli. The experiment in a line: Induction of photoactive porphyrins in Escherichia coli K-12 at 10 mM exposed to irradiation at 120 J.cm2 light by HPLC. It counts as functional, organism-based. The gist of the method: as §1
In assay [16] the test system is Escherichia coli. Briefly: Induction of photoactive porphyrins in Escherichia coli K-12 assessed as porphyrin level per 10^-6 CFU microbial load incubated at 0.1 mM followed by irradiation at 120 J.cm2 light relative to untreated control. It counts as functional. The gist of the method: as §1
Assay [17] concerns Escherichia coli. Briefly: Induction of photoactive porphyrins in Escherichia coli Ti05 assessed as porphyrin level per 10^-6 CFU microbial load incubated at 1 mM followed by irradiation at 120 J.cm2 light relative to untreated control. It counts as functional. The method in brief:
as §1

Assay [18] concerns Pseudomonas aeruginosa. The experiment in a line: Antibacterial activity against Pseudomonas aeruginosa assessed as microbial survival fraction incubated at 1 mM followed by irradiation at 120 J.cm2 light relative to untreated control. It counts as functional. The method in brief:
as §2

Assay [19] relates to Escherichia coli. Briefly: Antibacterial activity against Escherichia coli K-12 assessed as reduction in microbial viability incubated at <40 mM for 4 hrs under dark condition. It counts as functional, organism-based. The method in brief: as §3
The subject of assay [20] is Escherichia coli. The experiment in a line: Antibacterial activity against Escherichia coli K-12 assessed as reduction in microbial viability incubated at 40 mM for 4 hrs under dark condition. It counts as functional, organism-based. The gist of the method: as §3
The subject of assay [21] is Escherichia coli. The experiment in a line: Antibacterial activity against Escherichia coli K-12 assessed as reduction in microbial viability incubated at 40 mM followed by irradiation at 120 J.cm2 light. It counts as functional, organism-based. The gist of the method:
as §2

Assay [22] relates to Escherichia coli. Briefly: Induction of photoactive porphyrins in Escherichia coli K-12 exposed to irradiation at 120 J.cm2 light by HPLC. Format: functional, organism-based. The method in brief: as §1
The test system of assay [23] is Escherichia coli. Briefly: Induction of photoactive porphyrins in Escherichia coli K-12 assessed as protoporphyrin level exposed to irradiation at 120 J.cm2 light by HPLC. Format: functional, organism-based. The method in brief: as §1
Assay [24] has as its system Escherichia coli. Briefly: Antibacterial activity against Escherichia coli Ti05 assessed as microbial survival fraction incubated at 1 mM followed by irradiation at 120 J.cm2 light relative to untreated control. Format: functional. The method in brief: as §2
Assay [25] relates to Pseudomonas aeruginosa. Briefly: Induction of photoactive porphyrins in Pseudomonas aeruginosa assessed as porphyrin level per 10^-6 CFU microbial load incubated at 1 mM followed by irradiation at 120 J.cm2 light relative to untreated control. Format: functional. The gist of the method:
as §1

The subject of assay [26] is Escherichia coli. The experiment in a line: Antibacterial activity against Escherichia coli K-12 assessed as microbial survival fraction incubated at 0.1 mM followed by irradiation at 120 J.cm2 light relative to untreated control. Format: functional. The method in brief: as §2
Assay [27] concerns Escherichia coli. Briefly: Antibacterial activity against Escherichia coli K-12 assessed as reduction in microbial viability incubated at 0.1 mM followed by irradiation at 120 J.cm2 light. It counts as functional, organism-based. The method in brief:
as §2

Activity calls are given as the source filed them. The rule behind the calls is not given here.

As for `COC(=O)CCC(=O)CN` [METHYL AMINOLEVULINATE], the outcome in the assay on Escherichia coli [1], with Escherichia coli [9], in the assay with Escherichia coli [11] and in the assay on Escherichia coli [12] was Active. In addition, the Activity was 6 pmol with Pseudomonas aeruginosa [2], 2.5 pmol in the assay with Staphylococcus aureus [4], 12.5 pmol in the assay with Escherichia coli [6] and 10.2 pmol in the assay with Escherichia coli [8]. Further, the Ratio in the assay with Pseudomonas aeruginosa [3] is 0.012; in the assay on Escherichia coli [7], 2e-05; in the assay with Escherichia coli [10], 8.1e-06; in the assay on Staphylococcus aureus [14], 0.00078. Besides, the “growth inhibition (GI)” value with Escherichia coli [5] and in the assay with Escherichia coli [13] was “Active” throughout.

As to `CCCCCOC(=O)CCC(=O)CN`, the outcome with Escherichia coli [15] was inactive. Besides, the “growth inhibition (GI)” value with Escherichia coli [13] was “inactive”.

In the case of `CCCCOC(=O)CCC(=O)CN`, the outcome with Escherichia coli [15] was Active. Moreover, in the assay on Escherichia coli [13], the “growth inhibition (GI)” value was “Active”.

Consider `CCCCCCOC(=O)CCC(=O)CN`, for which, in the assay on Escherichia coli [15], the result was inactive. In addition, in the assay on Escherichia coli [13], the “growth inhibition (GI)” value is “inactive”.

With `CCCCCCCCOC(=O)CCC(=O)CN`, the result in the assay with Escherichia coli [15] was inactive. Further, the “growth inhibition (GI)” value in the assay on Escherichia coli [13] is “inactive”.

In the case of `NCC(=O)CCC(=O)O` [AMINOLEVULINIC ACID], the Activity with Escherichia coli [16] is 7.5 pmol; with Escherichia coli [17] it was 5.4 pmol; with Staphylococcus aureus [4], 6.6 pmol; in the assay with Pseudomonas aeruginosa [25] it was 34.5 pmol. The Ratio with Pseudomonas aeruginosa [18] was 0.0019; in the assay on Escherichia coli [24], 5e-05; in the assay on Escherichia coli [26], 0.00048; in the assay with Staphylococcus aureus [14], 5e-06. Further, the “growth inhibition (GI)” value with Escherichia coli [19] is “inactive”. Further, the “growth inhibition (GI)” value in the assay on Escherichia coli [20], in the assay with Escherichia coli [21] and with Escherichia coli [27] was “Active” in each case. The result in the assay with Escherichia coli [22], with Escherichia coli [23] and with Escherichia coli [9] was Active.

The record behind these values is ChEMBL document CHEMBL1255281, “Effects on gram-negative and gram-positive bacteria mediated by 5-aminolevulinic Acid and 5-aminolevulinic acid derivatives” (2008).
